# Source: PubChem BioAssay (Broad Institute)
# Compounds with a hit are over-represented: about 2.5% of the library has one in this group of screens.
# SR-BI uptake up: enhances SR-BI lipid uptake from DiI-HDL; activation, % at 12.5 µM; CHO ldlA[mSR-BI] cells, DiI-HDL uptake fluorescence, 3 h; 100 = double the neutral-control signal; actives 0.096% (n = 320,000);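 active = mean replicate activation of at least 60% and every replicate at or above 60%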;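 also: 0% = median plate neutral-control signal and 100% = twice that signal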
#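 System: LDL receptor-deficient CHO ldlA cells overexpressing murine SR-BI | Timing: 3 h uptake period with compound, 37 °C | Medium: HEPES-buffered (25 mM, pH 7.4) F12 plus 0.5% BSA | Dosing: Single-point compound dose | Signal: Bottom-read fluorescence, 550/595 nm | Read-out: Retained DiI signal reflecting DiI-HDL uptake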
# SR-BI DiI inh: inhibitors of mouse SR-BI mediated HDL lipid uptake; AID 488896; actives 0.96% (n = 320,000); inhibition, % at 12.5 µM; Q61009; ldlA[mSR-BI] CHO cells, DiI-HDL uptake fluorescence, 3 h;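 active = mean replicate inhibition of at least 70% and a set share of replicates each scoring 70 or more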;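 also: 0% = median of neutral control wells and 100% = median of positive control wells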
# DYRK1A inh: blocks rat Dyrk1A kinase activity; Q63470; actives 0.43% (n = 310,000); ADP-Glo luminescence, NFATc1 peptide; inhibition, % at 12.5 µM;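 also: plate controls were vehicle with enzyme for no effect and no enzyme for full effect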
# NSD2 inh: NSD2 (human) methyltransferase inhibition; actives 0.54% (n = 310,000); inhibition, % at 12.5 µM; NSD2 peptide methylation, AlphaScreen, 120 min; O96028; AID 743445
# CDK5 p35 inh: blocks human CDK5/p35 kinase activity; AID 488839; Recombinant CDK5/p35, ADP-Glo luminescence, 60 min; inhibition, % at 10 µM; Q00535+Q15078; actives 0.01% (n = 330,000);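 active = highest replicate inhibition of at least 50% and at least 75% of replicates reaching 50%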;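 also: plate controls were DMSO neutral control for no effect and GW8510 at 10 µM for full effect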
# dFosB act: enhances mouse delta FosB homodimer DNA binding. purified delta FosB, TAMRA-CDK5 oligo fluorescence polarization; percent of positive-control signal above neutral wells. activation, % at 25 µM. actives 0.99% (n = 340,000). AID 493131;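 active = mean activation above about 17%, with every replicate also reaching it, limit read from the data, passing the limit was not always enough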
# Target sequence (P13346 whole entry, looked up): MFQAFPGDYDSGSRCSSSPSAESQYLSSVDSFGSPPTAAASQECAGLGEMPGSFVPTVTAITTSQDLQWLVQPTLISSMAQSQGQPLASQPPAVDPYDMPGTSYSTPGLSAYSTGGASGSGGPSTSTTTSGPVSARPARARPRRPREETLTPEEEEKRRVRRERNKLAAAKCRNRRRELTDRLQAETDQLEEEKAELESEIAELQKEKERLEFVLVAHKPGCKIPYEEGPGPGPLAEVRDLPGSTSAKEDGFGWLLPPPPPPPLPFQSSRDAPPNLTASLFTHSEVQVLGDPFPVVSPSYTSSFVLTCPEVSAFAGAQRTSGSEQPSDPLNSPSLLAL
# Active calls of the source: *; ? = inconclusive; . = no result given; ! = not active in a repeat. Rule as the data show it, unless noted: active = inhibition above about 50%; inactive = the rest.
SMILES,SR-BI uptake up,SR-BI DiI inh,DYRK1A inh,NSD2 inh,CDK5 p35 inh,dFosB act
Cc1ncc(C(O)c2ccc(N(C)C)cc2)n1Cc1ccccc1 (centres undefined),.,.,.,1,.,.
O=C(Nc1nc(-c2ccccn2)cs1)c1ccc([N+](=O)[O-])o1,-15,15,6,7,0,-3
O=C(Cn1nnc(-c2ccc(N3CCOCC3)cc2)n1)c1ccccc1,.,.,.,18,.,.
O=C(Nc1ccc2oc(=O)ccc2c1)c1ccc(-c2ccccc2[N+](=O)[O-])o1,-78,78*,-1,-1,-1,11
Cc1ccc(C(=O)N/N=C/c2c(O)ccc3ccccc23)cn1,-93,93*,1,22,0,-2
COc1ccc(O)c(/C=N/Nc2nc(C)cc(-c3ccccc3)n2)c1,-88,88*,1,-1,1,-8
COc1ccc(S(=O)(=O)N(C)CC(=O)NCCN2CCOCC2)cc1C,.,.,-1,-3,1,-1
O=C1CSc2ccc(S(=O)(=O)NCc3ccccc3Cl)cc2N1,-10,10,-5,1,1,-5
O=C(c1ccc(S(=O)(=O)N2CCCC2)cc1)N1CCCc2ccccc21,-77,77*,0,8,-1,-10
CCC(C)c1ccc(C2C3=C(Nc4nc(N)[nH]c(=O)c42)c2ccccc2C3=O)cc1 (centres undefined),.,.,-1,.,-2,33*
CSc1ccc(C2(O)Cc3cccc[n+]3C2c2ccccc2)cc1 (centres undefined),6,-6,-4,-8,-1,-13
Cc1cccc(NC(=O)c2cc(-c3cc(Cl)ccc3O)n[nH]2)c1,-13,13,-1,.,-1,6
O=C(c1ccc(Br)cc1)c1cc([N+](=O)[O-])ccc1N1CCCCC1,-88,88*,-10,1,-2,0
Cc1ccc(-c2cc(C(F)F)n3ncc(C(=O)N4CCN(c5ccccn5)CC4)c3n2)cc1,-77,78*,7,.,-10,-1
CCOc1ccccc1/C=N/NC(=O)c1ccc(Cn2cc([N+](=O)[O-])cn2)o1,-87,87*,0,2,0,0
Cc1ccccc1SCC(=O)NNC(=O)c1ccncc1,13,-13,.,-1,-2,-4
Cc1ccc(C(=O)Nc2cccc(C(F)(F)F)c2)cc1NC(=O)c1ccno1,-48,48,-2,.,0,-6
COc1cc(N=Nc2cccc(S(N)(=O)=O)c2)c2ccccc2c1N,-69,69,58*,10,10,-8
O=C(COC(=O)c1cc([N+](=O)[O-])ccc1N1CCOCC1)c1ccc(Br)cc1,-79,79*,1,1,5,-6
O=Nc1c(O)c2ccccc2c2ccccc12,-9,9,54*,.,1,2
Cc1ccc(NC(=O)CCC(=O)NNC(=O)COc2ccc([N+](=O)[O-])cc2)cc1C,-6,6,0,1,1,13
COc1ccc2cc(C(c3nnnn3C3CCCCC3)N3CCCCCC3)c3nnnn3c2c1 (centres undefined),-80,80*,-1,-4,0,-1
O=C(N/N=C/c1sc(=O)n(-c2ccccc2)c1Cl)c1ccccc1,-85,85*,2,-1,-2,-5
COc1cc(C2Oc3ccccc3C=C2[N+](=O)[O-])cc(OC)c1OC (centres undefined),.,.,.,6,.,.
CC[C@]12c3[nH]c4cc(CCC(=O)N(C)C)ccc4c3CCN1C(=O)[C@@H](CC(=O)NCc1ccco1)C[C@@H]2C(=O)N1CCN(C(=O)C2CC2)CC1,-3,3,-1,.,3,-12
SMILES,SR-BI uptake up,SR-BI DiI inh,DYRK1A inh,NSD2 inh,CDK5 p35 inh,dFosB act
O=C(CCN1CCN(C(c2ccccc2)c2ccccc2)CC1)N/N=C/c1ccc(O)cc1,1,-1,8,3,0,5
O=C(c1[nH]nc2c1CCc1ccccc1-2)N1CCN(Cc2ccc3c(c2)OCO3)CC1,-6,6,1,11,0,-20
COc1cc(/C=C2\SC(c3ccc(C)cc3)=NC2=O)cc(OC)c1O,-14,14,-46,6,9,-34
COc1ccccc1C(=O)NC1=NCCS1,.,.,.,1,.,.
O=C(CSC1=NNC(c2ccccn2)S1)Nc1ccc(C(F)(F)F)cc1 (centres undefined),-95,95*,9,-7,-1,-11
CNc1sc(C(=O)c2ccc(F)cc2)c(N)c1-c1nc2ccccc2s1,-90,90*,-6,3,3,-9
C/C(=N\N1C(=O)c2ccccc2NC1c1ccccc1)c1ccccc1O (centres undefined),-85,85*,-4,1,1,-1
Cc1ccc(NC(=O)c2ccc3c(=O)n4c(nc3c2)CCC4)cc1S(=O)(=O)N(C)C,-75,75*,7,1,1,-16
COc1ccc(C(C)=O)cc1CC(=O)Nc1cccc(S(=O)(=O)N2CCOCC2)c1,-54,54,-3,-2,1,-5
O=C(c1ccc2c(c1)OCO2)N1CCCN(C(=O)c2ccc3c(c2)OCO3)CC1,4,-4,7,-2,3,0
CC(C)(C)NC(=O)CN(CC1CCCO1)C(=O)CNS(=O)(=O)c1ccc(F)cc1 (centres undefined),.,.,0,-2,0,-7
C/C(=N\NC(=O)c1nn(C)c(C)c1Br)c1ccc(NC(=O)C2CCCC2)cc1,-80,80*,1,1,0,-1
CSc1nsc(/C=C/Nc2ccc(O)cc2C)c1C#N,-81,81*,1,0,3,-68
Cc1ccc(-c2cc(C(=O)N/N=C/c3c[nH]c4ccccc34)[nH]n2)cc1,-89,89*,4,-1,3,13
O=C(N/N=C/c1cccc(O)c1)c1ccc2c(c1)OCCO2,-11,11,7,3,3,-7
CCn1c(COc2cccc(C)c2C)nnc1SCC(=O)Nc1cc(C)on1,16,-16,-2,0,0,?
C=CCn1c(COc2ccc(Cl)cc2)nnc1SCC(=O)c1ccccc1,.,.,.,-1,.,.
CN(C(=O)c1cccc(NC(=O)Cc2ccc(NC(=O)C3CCCN(C(=O)C4CCCC4)C3)cc2)c1)C1CC1 (centres undefined),-76,76*,-1,.,-4,-14
